Measured values of several laboratories.
Protocols differ between the studies behind these lines. pEC50, pIC50: −log10 of the molar value.

SMILES	tested on	test	system	setting	measurement	value
COc1cccc(-c2nc(N)nc(N)c2OCCCOc2ccccc2CCC(=O)O)c1	Mycobacterium avium	microbial growth, resazurin	–	–	MIC	5.6 µg/mL
C=CC(=O)NC1CCN(c2ncc3ncnc(Nc4ccc(Oc5ccc6c(c5)ncn6C)c(C)c4)c3n2)CC1	NCI-H520	cell growth or viability	–	–	pEC50	6.15
O=C(O)CO/N=c1\cc2n(-c3ccc(Cl)cc3)c3ccccc3nc-2cc1Nc1ccc(Cl)cc1	Mycobacterium avium	microbial growth	ATCC700898	–	MIC	0.94 µM
CN(Cc1ccc(C(C)(C)C)cc1)Cc1cccc2ccccc12	Trichophyton rubrum	microbial growth, disc diffusion	ATCC28188	0.512 µg/mL, 6 days	inhibition zone	≥ 55 mm
COc1cccc2c1C(=O)c1c(O)c3c(c(O)c1C2=O)C[C@@](O)(C(=O)CO)C[C@@H]3O[C@H]1C[C@H](N)[C@H](O)[C@H](C)O1	NCI-H1975	cell growth or viability, MTT	–	72 h	pIC50	6.47
NCCCc1nc(N)nc(N)c1OCCCOc1ccccc1CCC(=O)O	Mycobacterium avium	microbial growth, resazurin	–	–	MIC	12.9 µg/mL
CC(=O)c1ccc(Oc2ccc(C(=O)C(Cl)Cl)cc2[N+](=O)[O-])cc1	NCI-H1975	cell growth or viability, MTT	–	2.5 µM	inhibition	85.2%
CO/N=c1\cc2n(-c3ccc(Cl)cc3)c3ccccc3nc-2cc1Nc1ccc(Cl)cc1	Mycobacterium avium	microbial growth	ATCC700898	–	MIC	0.47 µM
O=C(c1ccc(Oc2ccc(-c3ccccc3)cc2)c([N+](=O)[O-])c1)C(Cl)Cl	NCI-H1975	cell growth or viability, MTT	–	2.5 µM	inhibition	85.2%
NCC[C@H](O)C(=O)N[C@@H]1C[C@H](N)[C@@H](O[C@H]2O[C@H](CN)[C@@H](O)[C@H](O)[C@H]2O)[C@H](O)[C@H]1O[C@H]1O[C@H](CO)[C@@H](O)[C@H](N)[C@H]1O	Mycobacterium avium	microbial growth, resazurin	–	–	MIC	1.7 µg/mL
O=C(c1ccc(Oc2ccc(Br)cc2)c([N+](=O)[O-])c1)C(Cl)Cl	NCI-H1975	cell growth or viability, MTT	–	2.5 µM	inhibition	60.3%
CCOC(=O)CNC(=O)CO/N=c1\cc2n(-c3ccc(Cl)cc3)c3ccccc3nc-2cc1Nc1ccc(Cl)cc1	Mycobacterium avium	microbial growth	–	clinical isolate	MIC	> 30 µM
O=C(c1ccc(Oc2ccc3cc(Br)ccc3c2Cl)c([N+](=O)[O-])c1)C(Cl)Cl	NCI-H1975	cell growth or viability, MTT	–	2.5 µM	inhibition	85.4%
O=C(CO/N=c1\cc2n(-c3ccc(Cl)cc3)c3ccccc3nc-2cc1Nc1ccc(Cl)cc1)NCc1ccc(C(F)(F)F)cc1	Mycobacterium avium	microbial growth	–	clinical isolate	MIC	> 30 µM
CCCCCc1nc(N)nc(N)c1OCCCOc1ccccc1CCC(=O)O	Mycobacterium avium	microbial growth, resazurin	–	–	MIC	0.6 µg/mL
C[C@H](NC(=O)CO/N=c1\cc2n(-c3ccc(Cl)cc3)c3ccccc3nc-2cc1Nc1ccc(Cl)cc1)C(=O)OC(C)(C)C	Mycobacterium avium	microbial growth	–	clinical isolate	MIC	> 30 µM
N#Cc1ccc(Oc2ccc(C(=O)C(Cl)Cl)cc2[N+](=O)[O-])cc1	NCI-H1975	cell growth or viability, MTT	–	2.5 µM	inhibition	96.8%
O/N=c1\cc2n(-c3ccc(Cl)cc3)c3ccccc3nc-2cc1Nc1ccc(Cl)cc1	Mycobacterium avium	microbial growth	–	clinical isolate	MIC	> 30 µM
CN(Cc1ccc(C2(C(F)(F)F)CC2)cc1)Cc1cccc2ccccc12	Trichophyton rubrum	microbial growth, disc diffusion	ATCC28188	0.064 µg/mL, 6 days	inhibition zone	≥ 55 mm
